Data from ChEMBL document CHEMBL5500397, “Discovery of CDC42 Inhibitors with a Favorable Pharmacokinetic Profile and Anticancer In Vivo Efficacy” (J Med Chem, 2024).
Each block holds one compound with its values, some of them ahead of it.

Legend:
[1] = Metabolic stability in mouse plasma assessed as half life at 2 uM measured after 0 to 120 mins by LC-MS/MS analysis; format: ADME, cell-free; details: time 0-120 min; for t1/2: 2 µM
[2] = Drug concentration in male CD-1 mouse plasma at 10 mg/kg, po measured after 4 hrs by LC-MS/MS analysis; format: ADME, organism-based
Method in brief: (§1)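 Mouse PK after single oral dose of 10 mg/kg; n = 3 animals per time point; plasma concentration–time profile used for observed and calculated PK parameters.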

[3] = Cmax in male CD-1 mouse at 3 mg/kg, iv measured upto 240 mins by LC/MS/MS analysis; format: ADME, organism-based; details: in vivo, 4 h
[4] = Oral bioavailability in male CD-1 mouse at 10 mg/kg measured upto 480 mins by LC-MS/MS analysis; format: ADME, organism-based; details: in vivo, 8 h; method in brief: as §1
[5] = Cmax in male CD-1 mouse at 10 mg/kg, po measured upto 480 mins by LC-MS/MS analysis; format: ADME, organism-based; details: in vivo, 8 h; method in brief: as §1
[6] = Half life in male CD-1 mouse at 3 mg/kg, iv measured upto 240 mins by LC/MS/MS analysis; format: ADME, organism-based; details: in vivo, 4 h
Method in brief: (§2)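 Mouse PK after single intravenous injection of 3 mg/kg; n = 3 animals per time point; plasma concentration–time profile used for observed and calculated PK parameters.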

[7] = Drug concentration in male CD-1 mouse plasma at 3 mg/kg, iv measured after 4 hrs by LC-MS/MS analysis; format: ADME, organism-based; method in brief: as §2
[8] = Half life in male CD-1 mouse at 10 mg/kg, po measured upto 480 mins by LC-MS/MS analysis; format: ADME, organism-based; details: in vivo, 8 h; method in brief: as §1
[9] = Tmax in male CD-1 mouse at 3 mg/kg, iv measured upto 240 mins by LC/MS/MS analysis; format: ADME, organism-based; details: in vivo, 4 h; method in brief: as §2
[10] = Metabolic stability in mouse liver microsomes assessed as half life at […] preincubated for 15 mins followed by NADPH cofactor addition and measured after 1 hr by LC-MS/MS analysis; format: ADME, Microsome; details: dose 4.6 µM, time 75 min
[11] = Drug concentration in male CD-1 mouse plasma at 10 mg/kg, po measured after 8 hrs by LC-MS/MS analysis; format: ADME, organism-based; method in brief: as §1

t1/2 [1]: > 2 h
Compound: FC(F)(F)c1cccc(Nc2nc(-c3ccccc3)cc(C3CCNCC3)n2)c1

t1/2 [1]: > 2 h
Compound: COc1cc(Nc2nc(-c3ccccc3)cc(C3CCNCC3)n2)ccn1

t1/2 [1]: > 2 h
concentration at 4 h [2]: 40 ng/mL
Cmax [3]: 643 ng/mL
F [4]: 8%
Cmax [5]: 99 ng/mL
t1/2 [6]: 1.92 h
concentration at 4 h [7]: 84 ng/mL
t1/2 [8]: 1.52 h
Tmax [9]: 5 min
Compound: FC(F)(F)c1cc(Nc2nc(-c3ccccc3)cc(C3CCNCC3)n2)ccn1

t1/2 [1]: 1 h
Compound: CN(C)c1cccc(Nc2nc(-c3ccccc3)cc(C3CCNCC3)n2)c1

t1/2 [1]: > 2 h
Compound: FC(F)(F)Oc1cccc(Nc2nc(-c3ccccc3)cc(C3CCNCC3)n2)c1

half-life at 2 µM [1]: > 2 h
Cmax [3]: 320 ng/mL
F [4]: 22%
Cmax [5]: 140 ng/mL
concentration at 8 h [11]: 7 ng/mL
t1/2 [6]: 4.28 h
concentration at 4 h [7]: 74 ng/mL
t1/2 [8]: 2.8 h
Tmax [9]: 5 min
Compound: COc1ccc(Nc2nc(-c3ccccc3)cc(C3CCNCC3)n2)cc1OC

t1/2 [1]: > 2 h
Compound: COc1ccc(Nc2nc(-c3ccccc3)cc(C3CCNCC3)n2)cn1

t1/2 [1]: 1.48 h
Compound: COC(=O)c1cc(Nc2nc(-c3ccccc3)cc(C3CCNCC3)n2)ccc1OC

t1/2 [1]: > 2 h
Compound: FC(F)Oc1cc(Nc2nc(-c3ccccc3)cc(C3CCNCC3)n2)ccn1

Further lines, the compound ahead of its results:

Compound: c1ccc(-c2cc(Nc3ccc4cc[nH]c4c3)nc(C3CCNCC3)n2)cc1
t1/2 [1]: > 2 h

Compound: FC(F)(F)c1cccc(Nc2nc(-c3cccc4cnccc34)nc(C3CCNCC3)n2)c1
half-life at 2 µM [1]: > 2 h
half-life at […] [10]: > 1 h

Compound: Cn1ccc2ccc(Nc3cc(-c4ccccc4)nc(C4CCNCC4)n3)cc21
t1/2 [1]: > 2 h

Compound: Cn1ccc2cc(-c3nc(Nc4cccc(C(F)(F)F)c4)nc(C4CCNCC4)n3)ccc21
half-life at 2 µM [1]: > 2 h
half-life at […] [10]: > 1 h

Compound: FC(F)(F)c1cccc(Nc2nc(-c3coc4ccccc34)nc(C3CCNCC3)n2)c1
half-life at 2 µM [1]: > 2 h
half-life at […] [10]: > 1 h

Compound: CN(C)c1cccc(Nc2cc(-c3ccccc3)nc(C3=CCNCC3)n2)c1
t1/2 [1]: > 2 h

Compound: FC(F)(F)c1cccc(Nc2nc(-c3ccc[nH]3)nc(C3CCNCC3)n2)c1
t1/2 [1]: > 2 h

Compound: FC(F)(F)c1cccc(Nc2nc(C3=CCNCC3)nc(-c3ccsc3)n2)c1
t1/2 [1]: > 2 h

Compound: FC(F)(F)c1cccc(Nc2nc(-c3ccc4[nH]ncc4c3)nc(C3CCNCC3)n2)c1
half-life at 2 µM [1]: > 2 h
half-life at […] [10]: > 1 h
